In ChEMBL document CHEMBL1141726, “bis-Pyridinium cyclophanes: novel ligands with high affinity for the blood-brain barrier choline transporter” (Bioorg Med Chem Lett, 2008):

Assay: Binding affinity to blood-brain barrier choline transporter in rat brain assessed as inhibition of [3H]choline uptake
Format: tissue-based
Procedure, shortened: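 In situ rat brain perfusion (Allen and Smith modification); inhibition of [3H]choline uptake into brain measured. Ki taken as analogue concentration inhibiting 50% of [3H]-choline uptake, calculated from a single inhibitor concentration. Ki values compared by ANOVA with Bonferroni's multiple comparisons test.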

| SMILES | Ki |
| --- | --- |
| C1#Cc2ccc[n+](c2)CCCC[n+]2cccc(c2)C#CCCCCCC1 | 15.2 µM |
| c1ccc2c[n+](CCCCCC[n+]3ccc4ccccc4c3)ccc2c1 | 29 µM |
| C[N+](C)(C)CCO [CHOLINE] | 41 µM |
| c1ccc2c[n+](CCCCCCCCCCCC[n+]3ccc4ccccc4c3)ccc2c1 | 22 µM |
| Cc1ccc[n+](CCCCCCCCCCCC[n+]2cccc(C)c2)c1 | 36 µM |
| c1ccc2c[n+](CCCCCCCCCC[n+]3ccc4ccccc4c3)ccc2c1 | 9.5 µM |
| C1#Cc2ccc[n+](c2)CCCCCCC[n+]2cccc(c2)C#CCCCCCC1 | 1.4 µM |
| CCCCCCCC[n+]1cccc([C@@H]2CCCN2C)c1 | 49 µM |
| C1#Cc2ccc[n+](c2)CCCCCCCC[n+]2cccc(c2)C#CCCCCCC1 | 0.8 µM |
| C1#Cc2ccc[n+](c2)CCCCCCCCC[n+]2cccc(c2)C#CCCCCCC1 | 33.8 µM |
